Assay [1] addresses Human immunodeficiency virus type 1 reverse transcriptase (Human immunodeficiency virus 1, UniProt Q72547). The experiment in a line: Compound was evaluated for 50% inhibition of HIV-RT (HIV reverse transcriptase).
For another assay, the system named is Hepatitis B virus. Kind of assay: Compound was evaluated for 50% inhibition of HBV polymerases (Hepatitis B virus). It counts as functional, organism-based. The gist of the method: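 Endogenous polymerase in virions pelleted from HBV- or DHBV-positive sera, resuspended in PBS and lysed with 2-mercaptoethanol/Nonidet P-40. Run 60 min at 37 °C in 50 mM Tris-HCl pH 8.1, 60 mM KCl, 40 mM MgCl2. Substrates were 100 μM each of the three unlabeled dNTPs plus 0.4 μM [3H]TTP or [3H]dCTP, chosen by analogue type.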

Assay [2] deals with T1, DNA polymerase subunit gamma-1 (Homo sapiens, UniProt P54098).
T1 sequence (P54098 whole entry): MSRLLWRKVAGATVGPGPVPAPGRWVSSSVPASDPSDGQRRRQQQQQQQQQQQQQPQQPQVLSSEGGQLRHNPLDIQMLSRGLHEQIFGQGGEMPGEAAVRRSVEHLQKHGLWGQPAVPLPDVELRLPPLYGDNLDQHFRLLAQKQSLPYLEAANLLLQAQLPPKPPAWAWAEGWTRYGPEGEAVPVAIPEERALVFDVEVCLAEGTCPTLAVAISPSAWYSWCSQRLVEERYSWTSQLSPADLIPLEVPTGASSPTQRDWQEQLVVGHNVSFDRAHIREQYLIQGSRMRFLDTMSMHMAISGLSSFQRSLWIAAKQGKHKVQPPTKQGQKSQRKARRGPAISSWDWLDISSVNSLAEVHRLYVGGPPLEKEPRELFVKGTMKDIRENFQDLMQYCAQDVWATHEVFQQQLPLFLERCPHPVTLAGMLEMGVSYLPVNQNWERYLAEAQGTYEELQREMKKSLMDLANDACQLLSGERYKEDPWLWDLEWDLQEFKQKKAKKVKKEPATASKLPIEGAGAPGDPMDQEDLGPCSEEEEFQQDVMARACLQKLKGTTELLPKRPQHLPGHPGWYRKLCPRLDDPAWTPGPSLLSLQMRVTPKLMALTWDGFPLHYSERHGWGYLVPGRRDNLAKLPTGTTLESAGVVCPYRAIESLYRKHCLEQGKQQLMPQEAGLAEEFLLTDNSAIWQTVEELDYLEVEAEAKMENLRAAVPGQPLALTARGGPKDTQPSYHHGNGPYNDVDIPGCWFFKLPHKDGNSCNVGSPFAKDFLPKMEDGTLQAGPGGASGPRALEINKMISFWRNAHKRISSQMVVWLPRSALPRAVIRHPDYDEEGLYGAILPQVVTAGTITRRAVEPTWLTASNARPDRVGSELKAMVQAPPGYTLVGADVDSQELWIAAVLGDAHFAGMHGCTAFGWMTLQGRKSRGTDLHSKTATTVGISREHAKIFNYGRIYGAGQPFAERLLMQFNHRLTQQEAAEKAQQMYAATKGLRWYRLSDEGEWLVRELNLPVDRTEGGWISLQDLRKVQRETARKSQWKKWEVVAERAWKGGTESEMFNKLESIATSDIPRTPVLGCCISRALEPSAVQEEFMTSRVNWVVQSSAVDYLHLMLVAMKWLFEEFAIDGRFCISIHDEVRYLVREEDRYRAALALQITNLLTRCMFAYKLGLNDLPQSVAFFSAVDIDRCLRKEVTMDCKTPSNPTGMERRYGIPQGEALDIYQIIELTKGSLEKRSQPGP
Kind of assay: Compound was evaluated for the inhibition of cellular DNA polymerase (gamma).

The next assay deals with DNA polymerase beta (Homo sapiens, UniProt P06746). The experiment in a line: Compound was evaluated for the inhibition of cellular DNA polymerase (beta). The gist of the method: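 HeLa-derived pol β (0.25 unit), 15 min at 37 °C, in 50 mM Tris-HCl pH 8.7, 100 mM KCl, 10 mM MgCl2, 1 mM DTT, 0.4 mg/mL BSA. TTP analogues were tested on poly(dA)·oligo(dT)15 with [3H]TTP. dCTP analogues used activated DNA, [3H]dCTP and the other three dNTPs. Read-out was [3H] incorporation.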

Assay [3] can be described thus: Compound was evaluated for the inhibition of cellular DNA polymerase (delta). The gist of the method:
(§1)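 Calf thymus pols δ and ε (0.05 unit), 30 min at 37 °C, in 50 mM Bis-Tris pH 6.5, 6 mM MgCl2, 1 mM DTT, 250 μg/mL BSA. Templates were 3.5 μM poly(dA)·oligo(dT)15 with 10 μM [3H]TTP, or activated DNA with [3H]dCTP for dCTP analogues. δ assays also received recombinant PCNA at 10 μg/mL.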

The next assay relates to Nucleic Acid. The experiment in a line: Compound was evaluated for the inhibition of cellular DNA polymerase (epsilon). Format: nucleic-acid assay. The settings on record: Bos taurus. A digest of the protocol: as §1
The target of assay [4] is T2, DNA polymerase alpha catalytic subunit (Homo sapiens, UniProt P09884).
T2 sequence (P09884 whole entry): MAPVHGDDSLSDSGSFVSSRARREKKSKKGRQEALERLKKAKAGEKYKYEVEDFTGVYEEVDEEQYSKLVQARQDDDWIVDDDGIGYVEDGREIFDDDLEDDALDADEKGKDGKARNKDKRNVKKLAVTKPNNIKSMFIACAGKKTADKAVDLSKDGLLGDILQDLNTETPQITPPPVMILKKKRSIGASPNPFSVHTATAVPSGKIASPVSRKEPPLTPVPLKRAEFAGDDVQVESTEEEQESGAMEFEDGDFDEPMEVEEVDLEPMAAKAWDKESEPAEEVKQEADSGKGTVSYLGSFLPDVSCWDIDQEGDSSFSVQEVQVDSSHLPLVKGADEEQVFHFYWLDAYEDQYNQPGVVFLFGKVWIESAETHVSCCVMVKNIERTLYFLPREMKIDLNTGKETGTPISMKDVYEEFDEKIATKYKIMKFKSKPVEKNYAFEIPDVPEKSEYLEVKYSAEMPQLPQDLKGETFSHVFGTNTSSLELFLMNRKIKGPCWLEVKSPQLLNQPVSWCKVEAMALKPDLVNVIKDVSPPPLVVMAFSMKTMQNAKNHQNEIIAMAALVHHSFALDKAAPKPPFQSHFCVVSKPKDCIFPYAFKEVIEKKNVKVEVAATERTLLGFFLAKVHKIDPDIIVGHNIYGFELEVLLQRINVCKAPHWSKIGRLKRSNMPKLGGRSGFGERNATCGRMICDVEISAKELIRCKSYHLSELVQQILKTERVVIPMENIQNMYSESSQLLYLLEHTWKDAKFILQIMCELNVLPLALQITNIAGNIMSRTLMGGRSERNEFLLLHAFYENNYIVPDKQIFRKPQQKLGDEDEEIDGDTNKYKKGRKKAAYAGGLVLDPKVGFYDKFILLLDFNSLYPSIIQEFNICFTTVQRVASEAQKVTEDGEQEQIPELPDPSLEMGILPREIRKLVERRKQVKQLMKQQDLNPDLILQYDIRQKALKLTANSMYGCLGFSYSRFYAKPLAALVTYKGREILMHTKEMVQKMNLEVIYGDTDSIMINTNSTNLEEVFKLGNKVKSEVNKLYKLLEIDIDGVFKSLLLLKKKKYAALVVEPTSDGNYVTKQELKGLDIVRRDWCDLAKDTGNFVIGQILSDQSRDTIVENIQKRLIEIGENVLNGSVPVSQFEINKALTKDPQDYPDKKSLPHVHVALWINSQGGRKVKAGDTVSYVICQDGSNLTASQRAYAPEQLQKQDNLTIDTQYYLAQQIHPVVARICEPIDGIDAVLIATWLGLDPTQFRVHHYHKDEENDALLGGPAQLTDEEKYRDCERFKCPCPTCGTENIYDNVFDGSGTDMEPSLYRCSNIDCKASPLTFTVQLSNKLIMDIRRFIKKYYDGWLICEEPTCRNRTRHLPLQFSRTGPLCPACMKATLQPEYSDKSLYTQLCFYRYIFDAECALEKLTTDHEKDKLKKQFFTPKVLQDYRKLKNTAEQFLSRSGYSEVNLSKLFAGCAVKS
The experiment in a line: Compound was evaluated for the inhibition of cellular DNA polymerase (alpha).

pIC50: −log10 of the molar value.

For the molecule `Cc1cn([C@@H]2C[C@@H](F)[C@H](COP(=O)(O)OP(=O)(O)OP(=O)(O)O)O2)c(=O)[nH]c1=O` (stereo in doubt), the pIC50 (commonly −log10 of the IC50, conventionally taken in molar units) in assay [1] was 7.30; in the assay on Hepatitis B virus it was 6.82; in assay [2], 5.82; at DNA polymerase beta it was 5.66.
On to `O=c1ccn([C@@H]2C[C@@H](F)[C@H](COP(=O)(O)OP(=O)(O)OP(=O)(O)O)O2)c(=O)[nH]1` (stereo in doubt), for which the pIC50 was below 4.00 in assay [3]; 7.15 in assay [1]; below 4.00 with Nucleic Acid; 4.60 with Hepatitis B virus (Hepatitis B virus); 5.46 in assay [2]; 5.52 on DNA polymerase beta.
With `Nc1ccn([C@@H]2C[C@@H](F)[C@H](COP(=O)(O)OP(=O)(O)OP(=O)(O)O)O2)c(=O)n1` (stereo in doubt), the negative-log IC50 (pIC50) in assay [3] is below 4.00; in assay [1], 6.30; with Hepatitis B virus, 6.30; in assay [2], 5.70; at DNA polymerase beta, 6.00.
Turning to `Cc1cn([C@@H]2C[C@@H](F)[C@H](COP(=O)(O)OP(=O)(O)OP(=O)(O)O)O2)c(=O)nc1N` (stereo in doubt), the negative logarithm of the IC50 (pIC50) in assay [3] was 4.00; in assay [4], below 3.70; in assay [1], 6.22; with Nucleic Acid it was below 4.00; in the assay on Hepatitis B virus, 7.52; in assay [2], 6.30. Moreover, the pIC50 at DNA polymerase beta was 6.00.
`Cc1cn([C@@H]2C[C@@H](F)[C@H](COP(=O)(O)OP(=O)(O)OP(=O)(O)O)O2)c(=O)[nH]c1=O` (stereo in doubt; 16): the pIC50 in assay [3] was below 3.70; in assay [1], 4.00; in the assay with Nucleic Acid, below 4.00; with Hepatitis B virus (Hepatitis B virus), 6.60; in assay [2], below 4.00; against DNA polymerase beta, below 3.70.
Take `O=c1ccn([C@@H]2C[C@@H](F)[C@H](COP(=O)(O)OP(=O)(O)OP(=O)(O)O)O2)c(=O)[nH]1` (stereo in doubt; 17): the pIC50 in assay [3] is below 3.70; in assay [1] it was below 3.70; with Hepatitis B virus, 4.46; in assay [2], below 4.00; on DNA polymerase beta, below 4.00.
In the case of `Nc1ccn([C@@H]2C[C@@H](F)[C@H](COP(=O)(O)OP(=O)(O)OP(=O)(O)O)O2)c(=O)n1` (stereo in doubt; 18), the negative logarithm of the IC50 (pIC50) in assay [3] was below 3.70; in assay [1] it was below 4.00; in the assay with Nucleic Acid, below 4.00; in the assay on Hepatitis B virus, 5.15; in assay [2] it was below 4.30; at DNA polymerase beta, below 4.00.
As for `Cc1cn([C@@H]2C[C@@H](F)[C@H](COP(=O)(O)OP(=O)(O)OP(=O)(O)O)O2)c(=O)nc1N` (stereo in doubt; 19), the negative-log IC50 (pIC50) was below 3.70 in assay [3]; below 3.70 in assay [4]; below 4.00 in assay [1]; 5.72 with Hepatitis B virus; below 4.30 in assay [2]; below 3.70 on DNA polymerase beta.

The values are drawn from ChEMBL document CHEMBL1131623, “Newly synthesized L-enantiomers of 3'-fluoro-modified beta-2'-deoxyribonucleoside 5'-triphosphates inhibit hepatitis B DNA polymerases but not the five cellular DNA polymerases alpha, beta, gamma, delta, and epsilon nor HIV-1 reverse transcriptase” (J Med Chem, 1998).
